The record followed here is ChEMBL document CHEMBL1155223, “2-Phenylpyrazolo[4,3-d]pyrimidin-7-one as a new scaffold to obtain potent and selective human A3 adenosine receptor antagonists: new insights into the receptor-antagonist recognition” (J Med Chem, 2009).

Assay [1] addresses T1, Adenosine receptor A1 (Homo sapiens) (UniProt P30542).
T1 sequence (whole entry): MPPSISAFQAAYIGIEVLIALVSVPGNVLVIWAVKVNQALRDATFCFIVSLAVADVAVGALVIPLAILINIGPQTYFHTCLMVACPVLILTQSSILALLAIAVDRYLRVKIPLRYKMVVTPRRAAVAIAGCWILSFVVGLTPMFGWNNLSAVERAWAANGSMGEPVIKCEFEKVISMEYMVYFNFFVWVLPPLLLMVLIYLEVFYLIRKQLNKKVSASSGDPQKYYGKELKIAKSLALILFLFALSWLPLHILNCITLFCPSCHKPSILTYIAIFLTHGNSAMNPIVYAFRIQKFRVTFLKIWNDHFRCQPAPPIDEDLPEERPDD
The experiment in a line: Inhibition of [125I]DPCPX binding to human cloned adenosine A1 receptor expressed in CHO cells at 1 uM after 120 mins by scintillation counting. Particulars: in the assay text read “[3H]DPCPX” for “[125I]DPCPX”. Format: cell-based. In a few lines:
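Membranes from hA1 CHO (50 μg protein) with [3H]DPCPX 1 nM, 50 mM Tris-HCl pH 7.4, 120 min at 25 °C; nonspecific binding defined by 10 μM CHA. Percent inhibition at 1 μM test compound.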

Assay [2] has as its target T2, Adenosine receptor A2b (Homo sapiens) (UniProt P29275).
T2 sequence (whole entry): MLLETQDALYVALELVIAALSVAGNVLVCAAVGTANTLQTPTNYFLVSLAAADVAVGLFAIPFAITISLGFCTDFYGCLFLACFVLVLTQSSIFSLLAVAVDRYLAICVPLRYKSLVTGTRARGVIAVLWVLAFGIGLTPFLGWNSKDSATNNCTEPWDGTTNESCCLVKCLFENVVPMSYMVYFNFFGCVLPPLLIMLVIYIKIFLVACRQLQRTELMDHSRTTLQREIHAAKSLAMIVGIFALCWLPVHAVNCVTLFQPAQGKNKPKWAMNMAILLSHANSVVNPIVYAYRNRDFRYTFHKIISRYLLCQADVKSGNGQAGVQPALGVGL
The experiment in a line: Antagonist activity at human adenosine A2B receptor expressed in CHO cells assessed as inhibition of NECA-stimulated [3H]cAMP production at 1 uM by scintillation counting. Format: functional, cell-based. Summed up: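 Suspended CHO cells stably expressing hA2B (1 × 10⁶ cells/assay) in buffer with adenosine deaminase 2 IU/mL and Ro 20-1724, preincubated 10 min at 37 °C, pH 7.4. Stimulated with NECA 200 nM; compound at 1 μM; percent inhibition reported. Stopped with cold 6% TCA, ether-extracted, cAMP quantified by [3H]cAMP competition with beef adrenal binding protein.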
(cAMP levels reflect the balance of adenylyl cyclase and phosphodiesterase activity.)

The target in assay [3] is Adenosine receptor A2a (Homo sapiens) (UniProt P29274). The experiment in a line: Inhibition of [125I]Z241385 binding to human cloned adenosine A2A receptor expressed in CHO cells at 1 uM after 120 mins by scintillation counting. Format: cell-based.
Adenosine receptor A2a (Homo sapiens), sequence (P29274 whole entry): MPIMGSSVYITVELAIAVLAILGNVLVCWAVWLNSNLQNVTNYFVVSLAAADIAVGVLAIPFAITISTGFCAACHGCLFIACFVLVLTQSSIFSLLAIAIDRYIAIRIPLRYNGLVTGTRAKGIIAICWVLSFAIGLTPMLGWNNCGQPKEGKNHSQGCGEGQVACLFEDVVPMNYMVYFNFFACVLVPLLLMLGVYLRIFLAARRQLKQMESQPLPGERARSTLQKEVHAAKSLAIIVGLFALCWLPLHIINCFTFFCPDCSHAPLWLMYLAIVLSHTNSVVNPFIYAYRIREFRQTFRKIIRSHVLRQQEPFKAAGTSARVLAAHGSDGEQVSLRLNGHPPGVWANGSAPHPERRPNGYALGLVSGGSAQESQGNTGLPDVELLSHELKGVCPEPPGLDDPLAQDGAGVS
Assay [4] addresses T3, Adenosine receptor A3 (Homo sapiens) (UniProt P0DMS8).
T3 sequence (whole entry): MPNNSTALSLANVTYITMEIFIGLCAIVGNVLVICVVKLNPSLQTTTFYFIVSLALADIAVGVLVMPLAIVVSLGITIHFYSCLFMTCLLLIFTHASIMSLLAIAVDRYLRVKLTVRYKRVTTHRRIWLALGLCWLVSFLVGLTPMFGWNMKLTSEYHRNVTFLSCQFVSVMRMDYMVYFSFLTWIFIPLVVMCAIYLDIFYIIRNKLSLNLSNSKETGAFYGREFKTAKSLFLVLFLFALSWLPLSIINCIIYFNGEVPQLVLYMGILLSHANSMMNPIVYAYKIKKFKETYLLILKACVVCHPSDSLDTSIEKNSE
The experiment in a line: Inhibition of [125I]AB-MECA binding to human cloned adenosine A3 receptor expressed in CHO cells at 1 uM after 120 mins by scintillation counting. Format: cell-based. In a few lines: (§1)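 hA3 CHO membranes (50 μg protein) incubated with [125I]AB-MECA 0.5 nM in 50 mM Tris-HCl, 10 mM MgCl2, 1 mM EDTA, pH 7.4, 120 min at 4 °C; six to eight ligand concentrations. Nonspecific binding with 1 μM AB-MECA. Ki via Cheng–Prusoff, mean ± SEM of four assays in duplicate; percent inhibition given at 1 μM.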

For assay [5], the target named is T4, Adenosine receptor A3 (Homo sapiens, UniProt P0DMS8).
T4 sequence (P0DMS8 whole entry): T3 sequence (whole entry)
The experiment in a line: Antagonist activity at human cloned adenosine A3 receptor expressed in CHO cells assessed as inhibition of Cl-IB-MECA-inhibited [3H]cAMP production by scintillation counting. The format is functional, cell-based. Summed up:
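hA3-transfected CHO cells (1 × 10⁶ cells/assay), preincubated 10 min at 37 °C with adenosine deaminase 2 IU/mL plus Ro 20-1724, pH 7.4; forskolin 1 μM and Cl-IB-MECA 100 nM present. Stopped with cold 6% TCA; cAMP measured by [3H]cAMP binding-protein competition. IC50 from sigmoid nonlinear regression, mean ± SEM of four experiments; single-point data at 1 μM as percent inhibition.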

Assay [6] has as its target T4, Adenosine receptor A3. The experiment in a line: Displacement of [125I]AB-MECA from human cloned adenosine A3 receptor expressed in CHO cells after 120 mins by scintillation counting. Format: cell-based. Summed up:
as §1

Assay [7] deals with T3, Adenosine receptor A3 (Homo sapiens). Particulars: CHO, 1 uM.

Each structure is given as a SMILES string.

Usually inhibition stands for the relative decrease from the control value, in per cent. As for `O=c1[nH]c(-c2ccccc2)nc2cn(-c3ccccc3)nc12`, the inhibition came out at 22% in assay [1], 4% in assay [2], 10% in assay [3] and 10% in assay [4].
For orientation: IC50 means the midpoint of a concentration-inhibition curve. One may read the Ki as the dissociation constant of the complex between target and ligand, obtained from inhibition or displacement. Take `COc1ccc(-n2cc3nc[nH]c(=O)c3n2)cc1`: the inhibition came out at 2% in assay [1], 3% in assay [2] and 1% in assay [3]. The IC50 on Adenosine receptor A3 [5] stood at 270 nM. The affinity at Adenosine receptor A3 [6] corresponds to a Ki of 54 nM.
Consider `CCc1nc2cn(-c3ccc(OC)cc3)nc2c(=O)[nH]1`, for which the figures for the inhibition in assay [1], in assay [2] and in assay [3] were 1%, 5% and 1%, respectively. Moreover, at Adenosine receptor A3 [5], the IC50 came out at 63 nM. On Adenosine receptor A3 [6], the affinity corresponds to a Ki of 14 nM.
On to `Nc1nc(NCCc2ccc(O)cc2)nc2nc(-c3ccco3)nn12`, for which the inhibition in assay [7] is 2%; in assay [4], 5%.
Consider `O=c1[nH]cnc2cn(-c3ccccc3)nc12`, for which the inhibition in assay [1] came out at 1%; in assay [2], 3%; in assay [3], 1%. The IC50 at Adenosine receptor A3 [5] was 725 nM. This molecule displayed a Ki on Adenosine receptor A3 [6] of 185 nM.
As for `COc1ccc(-n2cc3nc(Cc4ccccc4)[nH]c(=O)c3n2)cc1`, the inhibition in assay [1] is 10%; in assay [2], 4%; in assay [3], 1%. Also, on Adenosine receptor A3 [5], the 50% inhibitory concentration (IC50) was found to be 850 nM. At Adenosine receptor A3 [6], this molecule gave a Ki of 250 nM.
For the molecule `Cc1cccc(-n2cc3nc(C)[nH]c(=O)c3n2)c1`, the results for the inhibition in assay [1], in assay [2] and in assay [3] were 4%, 2% and 1%, respectively. Moreover, the IC50 at Adenosine receptor A3 [5] was 354 nM. Besides, the Ki on Adenosine receptor A3 [6] turned out to be 72 nM.
Take `O=c1[nH]c(=O)c2nn(-c3ccccc3)cc2[nH]1`: the inhibition in assay [1] was 4%; in assay [2] it was 2%; in assay [3], 5%; in assay [4] it was 12%.
The matching figures for `COc1ccc(-n2cc3nc(-c4ccccc4)[nH]c(=O)c3n2)cc1`: 1%, 5%, 1% and 16%.
As to `O=c1[nH]c(Cc2ccccc2)nc2cn(-c3ccccc3)nc12`, the inhibition in assay [1] is 11%; in assay [2], 4%; in assay [3] it was 1%; in assay [7] it was 6%. This molecule had a Ki at Adenosine receptor A3 [6] of 900 nM.
For `CCc1nc2cn(-c3ccccc3)nc2c(=O)[nH]1`, the figures for the inhibition in assay [1], in assay [2] and in assay [3] were 11%, 1% and 6%, respectively. Besides, the IC50 on Adenosine receptor A3 [5] came to 245 nM. At Adenosine receptor A3 [6], this molecule gave a Ki of 52 nM.
For `Cc1nc2cn(-c3ccccc3)nc2c(=O)[nH]1`, the inhibition in assay [1] is 9%; in assay [2] it was 2%; in assay [3] it was 1%. Besides, on Adenosine receptor A3 [5], the IC50 came to 87 nM. This molecule also registered a Ki on Adenosine receptor A3 [6] of 16 nM.
On the same counts, the results for `Cc1ccc(-n2cc3nc(C)[nH]c(=O)c3n2)cc1` are 1%, 4%, 1%, 46 nM and 10 nM.
For the molecule `COc1ccc(-n2cc3nc(C)[nH]c(=O)c3n2)cc1`, the inhibition in assay [1] is 5%; in assay [2], 2%; in assay [3] it was 1%. At Adenosine receptor A3 [5], the IC50 came out at 5.2 nM. Affinity at Adenosine receptor A3 [6] was put at a Ki of 1.2 nM.
